Test results: ChEMBL document CHEMBL1287712, “Synthetic analogs of indole-containing natural products as inhibitors of sortase A and isocitrate lyase” (Bioorg Med Chem Lett, 2010)
pIC50: −log10 of the molar value. ≈ marks a conversion by molar mass, not a printed value. Where “and” joins values, the source holds several entries; their conditions need not be identical. Equal values may be shown once.

Columns and labels:
[1] = biological target: T1, Sortase A (Staphylococcus aureus, UniProt Q9S446); assay: Inhibition of Staphylococcus aureus Sortase A
T1 sequence (Q9S446 whole entry): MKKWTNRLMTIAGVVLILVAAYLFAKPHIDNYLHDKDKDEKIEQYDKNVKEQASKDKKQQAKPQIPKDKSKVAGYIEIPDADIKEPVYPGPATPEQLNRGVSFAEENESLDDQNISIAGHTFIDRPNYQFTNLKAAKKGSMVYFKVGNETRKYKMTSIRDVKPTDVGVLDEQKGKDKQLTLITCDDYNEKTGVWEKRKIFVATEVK

[2] = biological target: Isocitrate lyase (Candida albicans, UniProt Q9P8Q7); assay: Inhibition of Candida albicans isocitrate lyase
Chain of Isocitrate lyase (Q9P8Q7 whole entry): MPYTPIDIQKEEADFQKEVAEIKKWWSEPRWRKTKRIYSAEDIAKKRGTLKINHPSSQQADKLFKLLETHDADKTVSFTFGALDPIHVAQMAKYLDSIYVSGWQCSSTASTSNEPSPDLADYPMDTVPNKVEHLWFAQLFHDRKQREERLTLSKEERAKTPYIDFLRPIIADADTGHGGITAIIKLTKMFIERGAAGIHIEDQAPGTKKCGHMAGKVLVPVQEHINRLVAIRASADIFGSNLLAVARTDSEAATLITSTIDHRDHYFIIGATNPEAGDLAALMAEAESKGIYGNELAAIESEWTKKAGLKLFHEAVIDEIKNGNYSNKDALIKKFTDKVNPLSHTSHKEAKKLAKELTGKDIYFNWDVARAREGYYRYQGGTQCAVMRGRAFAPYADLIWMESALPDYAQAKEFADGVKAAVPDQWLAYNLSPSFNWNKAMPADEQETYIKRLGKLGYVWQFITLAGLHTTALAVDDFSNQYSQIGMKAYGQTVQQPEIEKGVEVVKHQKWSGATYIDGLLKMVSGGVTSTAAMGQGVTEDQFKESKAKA

[3] = test system: Staphylococcus aureus; assay: Antimicrobial activity against Staphylococcus aureus ATCC 6538p; type: functional
Method in brief: (§1)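 MIC by two-fold serial broth dilution in microtiter format. MIC taken as the lowest concentration giving complete growth inhibition relative to the negative control.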

[4] = test system: Escherichia coli; assay: Antimicrobial activity against Escherichia coli ATCC 25922; type: functional; method in brief: as §1
[5] = test system: Bacillus subtilis; assay: Antimicrobial activity against Bacillus subtilis ATCC 6633; type: functional; method in brief: as §1
[6] = test system: Salmonella typhimurium; assay: Antimicrobial activity against Salmonella Typhimurium ATCC 14028; type: functional, Salmonella enterica subsp. enterica serovar Typhimurium; conditions: Salmonella enterica; method in brief: as §1
[7] = test system: Micrococcus luteus; assay: Antimicrobial activity against Micrococcus luteus IFC 12708; type: functional; method in brief: as §1
[8] = test system: Proteus vulgaris; assay: Antimicrobial activity against Proteus vulgaris ATCC 3851; type: functional; method in brief: as §1

SMILES	pIC50 [1]	pIC50 [2]	MIC [3]	MIC [4]	MIC [5]	MIC [6]	MIC [7]	MIC [8]
O=C(O)C(=O)c1c[nH]c2ccc(O)cc12	< 3.31	< 3.31						
COc1ccc2[nH]cc(C(=O)C(=O)O)c2c1	< 3.34	< 3.34						
Cc1[nH]c2ccccc2c1C(=O)C(=O)O	3.88	< 3.31	> 200 µg/mL	> 200 µg/mL	> 200 µg/mL	> 200 µg/mL	> 200 µg/mL	> 200 µg/mL
CCCCCC1NCCc2c1[nH]c1ccccc21 (centres undefined)	< 3.38	< 3.38						
CCCCCC1NCCc2c1[nH]c1ccc(OC)cc21 (centres undefined)	< 3.44	< 3.44						
Oc1ccc2[nH]c3c(c2c1)CCNC3c1ccccc1 (centres undefined)	3.97	< 3.42	100 µg/mL (≈ 378 µM)	> 200 µg/mL	100 µg/mL (≈ 378 µM)	100 µg/mL (≈ 378 µM)	100 µg/mL (≈ 378 µM)	100 µg/mL (≈ 378 µM)
c1ccc(C2=NCCc3c2[nH]c2ccccc32)cc1	4.01	< 3.39	> 200 µg/mL	> 200 µg/mL	> 200 µg/mL	> 200 µg/mL	> 200 µg/mL	> 200 µg/mL
O=C(Nc1ccccc1)C(=O)c1c[nH]c2ccc(O)cc12	< 3.45	< 3.45						
COc1ccc2[nH]cc(C(=O)C(=O)Nc3ccccc3)c2c1	< 3.47	< 3.47						
COc1ccc2[nH]c3c(c2c1)CCNC3c1ccccc1 (centres undefined)	3.94	< 3.44	> 200 µg/mL	> 200 µg/mL	> 200 µg/mL	> 200 µg/mL	> 200 µg/mL	> 200 µg/mL
c1ccc2cc(C3NCCc4c3[nH]c3ccccc43)ccc2c1 (centres undefined)	< 3.47	3.86	12.5 µg/mL (≈ 41.9 µM)	50 µg/mL (≈ 168 µM)	6.25 µg/mL (≈ 20.9 µM)	12.5 µg/mL (≈ 41.9 µM)	12.5 µg/mL (≈ 41.9 µM)	6.25 µg/mL (≈ 20.9 µM)
COc1ccc(C2NCCc3c2[nH]c2ccccc32)cc1 (centres undefined)	< 3.44	3.74 and 3.75	12.5 µg/mL (≈ 44.9 µM)	50 µg/mL (≈ 180 µM)	6.25 µg/mL (≈ 22.5 µM)	6.25 µg/mL (≈ 22.5 µM)	6.25 µg/mL (≈ 22.5 µM)	6.25 µg/mL (≈ 22.5 µM)
COc1ccc2[nH]c3c(c2c1)CCN=C3c1ccccc1	4.60	< 3.44	> 200 µg/mL	> 200 µg/mL	> 200 µg/mL	> 200 µg/mL	> 200 µg/mL	> 200 µg/mL
c1ccc(C2NCCc3c2[nH]c2ccccc32)cc1 (centres undefined)	< 3.40	< 3.40						
COc1cccc(C2NCCc3c2[nH]c2ccccc32)c1 (centres undefined)	< 3.44	4.12	6.25 µg/mL (≈ 22.5 µM)	50 µg/mL (≈ 180 µM)	12.5 µg/mL (≈ 44.9 µM)	12.5 µg/mL (≈ 44.9 µM)	12.5 µg/mL (≈ 44.9 µM)	12.5 µg/mL (≈ 44.9 µM)
O=C(O)C1NCCc2c1[nH]c1ccc(O)cc21 (centres undefined)	< 3.37	< 3.37						
O=C(O)C1NCCc2c1[nH]c1ccccc21 (centres undefined)	< 3.33	< 3.33						
O=C(Nc1ccccc1)C(=O)c1c[nH]c2ccccc12	3.76	< 3.42	> 200 µg/mL	> 200 µg/mL	> 200 µg/mL	> 200 µg/mL	> 200 µg/mL	> 200 µg/mL
COc1ccc2[nH]c3c(c2c1)CCNC3C(=O)O (centres undefined)	< 3.39	< 3.39						
O=C1NCCc2c1[nH]c1ccc(O)cc21	< 3.31	< 3.31						
COC(=O)c1c[nH]c2ccc(O)cc12	< 3.28	< 3.28						
O=C(O)C1=NCCc2c1[nH]c1ccc(O)cc21	3.54							
O=Cc1c[nH]c2ccc(O)cc12	< 3.21							
Cc1[nH]c2ccccc2c1C(=O)C(=O)Nc1ccccc1	4.21	< 3.44	> 200 µg/mL	> 200 µg/mL	> 200 µg/mL	> 200 µg/mL	> 200 µg/mL	> 200 µg/mL
O=C(O)C(=O)c1c[nH]c2ccccc12	4.16	< 3.28	> 200 µg/mL	> 200 µg/mL	> 200 µg/mL	> 200 µg/mL	> 200 µg/mL	> 200 µg/mL
CC1(C)S[C@@H]2[C@H](NC(=O)[C@H](N)c3ccccc3)C(=O)N2[C@H]1C(=O)O [AMPICILLIN]			1.56 µg/mL (≈ 4.46 µM)	50 µg/mL (≈ 143 µM)	0.78 µg/mL (≈ 2.23 µM)	1.56 µg/mL (≈ 4.46 µM)	0.78 µg/mL (≈ 2.23 µM)	0.78 µg/mL (≈ 2.23 µM)
O=C(CO)c1c[nH]c2ccc(O)cc12 [HYRTIOSIN A]	< 3.28							
O=C(C(=O)c1c[nH]c2ccc(O)cc12)c1c[nH]c2ccc(O)cc12 [HYRTIOSIN B]	< 3.51	4.04						
NCCc1c[nH]c2ccc(O)cc12 [SEROTONIN]	< 3.25							
